Laboratory results published in ChEMBL document CHEMBL1148141, “New labdene iterpenes from Eupatorium glutinosum” (2002).
≈ marks a conversion by molar mass, not a printed value. Calls of active or inactive are those of the source. The rule behind the calls is not given here.

Key:
Staphylococcus aureus [1] = experiment: Antibacterial activity against Staphylococcus aureus IAM 1011 by two fold dilution method; format: functional
Pseudomonas aeruginosa [2] = experiment: Antibacterial activity against Pseudomonas aeruginosa IAM 1275 by two fold dilution method; format: functional
Bacillus cereus [3] = experiment: Antibacterial activity against Bacillus cereus IAM 1069 by two fold dilution method; format: functional
Staphylococcus aureus [4] = experiment: Antibacterial activity against Staphylococcus aureus IAM 1011 at 10 ug/disk after 18 hrs by agar overlay method; format: functional, organism-based
Procedure, shortened: (§1)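 Agar overlay: bacteria grown in nutrient broth (50-100 µL) mixed into 3 mL melted 0.7% soft nutrient agar at 40 °C, poured over 20 mL 1.5% nutrient agar plates; 10 µL sample deposited on solidified agar; inhibition zone diameter read after 18 h at 37 °C. Methanol as solvent control.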

Bacillus cereus [5] = experiment: Antibacterial activity against Bacillus cereus IAM 1069 at 10 ug/disk after 18 hrs by agar overlay method; format: functional, organism-based; procedure, shortened: as §1
Pseudomonas aeruginosa [6] = experiment: Antibacterial activity against Pseudomonas aeruginosa IAM 1275 at 10 ug/disk after 18 hrs by agar overlay method; format: functional, organism-based; procedure, shortened: as §1
Escherichia coli [7] = experiment: Antibacterial activity against Escherichia coli IAM 1268 by two fold dilution method; format: functional
Escherichia coli [8] = experiment: Antibacterial activity against Escherichia coli IAM 1268 at 10 ug/disk after 18 hrs by agar overlay method; format: functional, organism-based; procedure, shortened: as §1
CCRF S-180 = experiment: Cytotoxicity against mouse S180 cells by MTT assay; format: functional, cell-based

Structure (SMILES) | MIC (Staphylococcus aureus [1]) [mg/L] | MIC (Pseudomonas aeruginosa [2]) [mg/L] | MIC (Bacillus cereus [3]) [mg/L] | Activity (Staphylococcus aureus [4]) | Activity (Bacillus cereus [5]) | Activity (Pseudomonas aeruginosa [6]) | MIC (Escherichia coli [7]) [mg/L] | Activity (Escherichia coli [8]) | Activity (CCRF S-180)
CC(CCO)CC[C@@H]1C(C(=O)O)=CC[C@@H]2C(C)(C)[C@H](O)CC[C@@]12C (some centres not stated) | 256 (≈ 756 µM) | 64 (≈ 189 µM) | 128 (≈ 378 µM) | Active | Active | Active | 128 (≈ 378 µM) | Active | inactive
CC(CCO)CC[C@@H]1C(C(=O)O)=CC[C@@H]2C(C)(C)[C@H](O[C@@H]3O[C@H](CO)[C@@H](O)[C@H](O)[C@H]3O)CC[C@@]12C (some centres not stated) |  | 256 (≈ 511 µM) |  |  |  |  | 128 (≈ 256 µM) |  | inactive
